# According to ChEMBL document CHEMBL1255289, “In vitro antifungal activities of isavuconazole (BAL4815), voriconazole, and fluconazole against 1,007 isolates of zygomycete, Candida, Aspergillus, Fusarium, and Scedosporium species” (2008):
# How the values were obtained:
# Type in all cases: functional
# Fusarium [1] = test: Antifungal activity against Fusarium sp. isolates assessed as lowest compound concentration that produced complete inhibition of microbial growth after 24 hrs by CLSI M38-A procedure based assay
# Scedosporium apiospermum [2] = test: Antifungal activity against Scedosporium apiospermum isolates assessed as lowest compound concentration that produced slight growth or approximately 25% of that of growth control after 24 hrs by CLSI M38-A procedure based assay
# Cunninghamella = test: Antifungal activity against Cunninghamella isolates by Etest
# Method in brief: (§1)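 Etest. The spore inoculum used for microdilution, taken before the 50-fold dilution, was swabbed onto RPMI agar with 2% glucose, strips applied, and plates held at 35°C and read at 24 h. The MIC was where the inhibition ellipse met the strip scale, rounded up to the next twofold dilution.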
# Aspergillus fumigatus = test: Antifungal activity against Aspergillus fumigatus isolates after 48 hrs by CLSI M38-A procedure based assay
# Method in brief: (§2)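 Aspergillus isolates tested by CLSI M38-A broth microdilution at final 0.015–16 µg/ml and 35°C. Plates were read macroscopically at 48 h. The MIC was the lowest concentration producing complete inhibition of growth (MIC-0).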
# Aspergillus niger = test: Antifungal activity against Aspergillus niger isolates by Etest
# Method in brief: (§3)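 Etest on RPMI agar with 2% glucose, swab-inoculated with the microdilution spore or yeast suspension taken before its 50-fold dilution. Plates were incubated at 35°C and read at 48 h. The MIC was the ellipse–scale intercept, raised to the next twofold dilution step.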
# Nakaseomyces glabratus = test: Antifungal activity against Candida glabrata isolates after 48 hrs by CLSI M27-A2 procedure based assay
# Method in brief: (§4)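 Candida isolates tested by CLSI M27-A2 broth microdilution at final 0.015–16 µg/ml, or 0.125–128 µg/ml for the comparator azole. Incubation was at 35°C with a visual read at 48 h. MIC-2 was the lowest concentration giving a prominent turbidity drop, about 50% growth inhibition.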
# Absidia [3] = test: Antifungal activity against Absidia isolates assessed as lowest compound concentration that produced slight growth or approximately 25% of that of growth control after 24 hrs by CLSI M38-A procedure based assay
# Method in brief: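 Clinical isolates were kept at –70°C as spore suspensions in sterile water and subcultured on potato dextrose or Sabouraud agar before testing. Broth microdilution used DMSO stocks in trays stored at –70°C, with final drug 0.015–16 µg/ml.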
# Lomentospora prolificans [4] = test: Antifungal activity against Scedosporium prolificans isolates assessed as lowest compound concentration that produced complete inhibition of microbial growth after 24 hrs by CLSI M38-A procedure based assay
# Candida = test: Antifungal activity against Candida sp. isolates after 48 hrs by CLSI M27-A2 procedure based assay
# Method in brief: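 Candida isolates were stored at –70°C as yeast suspensions and subcultured on potato dextrose or Sabouraud agar before use. Broth microdilution used DMSO drug stocks, with final well concentrations of 0.015–16 or 0.125–128 µg/ml depending on the azole. Plates were incubated at 35°C and read macroscopically at 48 h. MIC-2 was the lowest concentration giving a prominent turbidity decrease (~50% growth inhibition).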
# Scedosporium apiospermum [5] = test: Antifungal activity against Scedosporium apiospermum isolates assessed as lowest compound concentration that produced complete inhibition of microbial growth after 24 hrs by CLSI M38-A procedure based assay
# Aspergillus terreus = test: Antifungal activity against Aspergillus terreus isolates after 48 hrs by CLSI M38-A procedure based assay; method in brief: as §2
# Aspergillus sp. = test: Antifungal activity against Aspergillus sp. isolates by Etest; method in brief: as §3
# Candida albicans = test: Antifungal activity against Candida albicans isolates after 48 hrs by CLSI M27-A2 procedure based assay; method in brief: as §4
# Syncephalastrum = test: Antifungal activity against Syncephalastrum isolates assessed as lowest compound concentration that produced complete inhibition of microbial growth after 24 hrs by CLSI M38-A procedure based assay
# Method in brief: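 Zygomycete isolates subcultured on potato dextrose or Sabouraud agar, then tested by CLSI M38-A broth microdilution. Drugs were serially diluted in plates at final 0.015–16 µg/ml and incubated at 35°C. Plates were read by eye at 24 h. MIC-0 was the lowest concentration giving complete growth inhibition.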
# Fusarium [6] = test: Antifungal activity against Fusarium sp. isolates by Etest; method in brief: as §3
# Absidia [7] = test: Antifungal activity against Absidia isolates by Etest; method in brief: as §1
# Aspergillus flavus = test: Antifungal activity against Aspergillus flavus isolates after 48 hrs by CLSI M38-A procedure based assay; method in brief: as §2
# Lomentospora prolificans [8] = test: Antifungal activity against Scedosporium prolificans isolates assessed as lowest compound concentration that produced slight growth or approximately 25% of that of growth control after 24 hrs by CLSI M38-A procedure based assay
structure (smiles),measurement,setting,value
C[C@@H](c1nc(-c2ccc(C#N)cc2)cs1)[C@](O)(Cn1cncn1)c1cc(F)ccc1F [ISAVUCONAZOLE],MFC50,Fusarium [1],>16 µg/mL
same,MFC,"Fusarium [1]; Fusarium, 24 h",4 µg/mL
same,MIC50,"Fusarium [1]; Fusarium, 24 h",16 µg/mL
same,MIC90,"Fusarium [1]; Fusarium, 24 h",> 16 µg/mL
same,MIC50,Scedosporium apiospermum [2],1 µg/mL
same,MIC90,Scedosporium apiospermum [2],2 µg/mL
same,MIC,Cunninghamella,0.38 µg/mL
same,MFC50,Aspergillus fumigatus,1 µg/mL
same,MFC90,Aspergillus fumigatus,1 µg/mL
same,MFC,"Aspergillus fumigatus; Aspergillus fumigatus, 48 h",0.125 µg/mL
same,MIC50,"Aspergillus fumigatus; Aspergillus fumigatus, 48 h",1 µg/mL
same,MIC90,"Aspergillus fumigatus; Aspergillus fumigatus, 48 h",1 µg/mL
same,MIC,Aspergillus niger,0.094 µg/mL
same,MIC50,Aspergillus niger,0.5 µg/mL
same,MIC90,Aspergillus niger,0.75 µg/mL
same,MFC50,Nakaseomyces glabratus,16 µg/mL
same,MFC90,Nakaseomyces glabratus,>16 µg/mL
same,MFC,"Nakaseomyces glabratus; Nakaseomyces glabratus, 48 h",0.03 µg/mL
same,MIC50,"Nakaseomyces glabratus; Nakaseomyces glabratus, 48 h",0.25 µg/mL
same,MIC90,"Nakaseomyces glabratus; Nakaseomyces glabratus, 48 h",1 µg/mL
same,MIC,Absidia [3],0.5 µg/mL
same,MFC50,Lomentospora prolificans [4],>16 µg/mL
same,MFC90,Lomentospora prolificans [4],>16 µg/mL
same,MFC,"Lomentospora prolificans [4]; Lomentospora prolificans, 24 h",> 16 µg/mL
same,MIC,"Lomentospora prolificans [4]; Lomentospora prolificans, 24 h",> 16 µg/mL
same,MFC,Candida,0.003 µg/mL
same,MIC,Candida,> 0.015 µg/mL
same,MFC50,Scedosporium apiospermum [5],8 µg/mL
same,MFC90,Scedosporium apiospermum [5],>16 µg/mL
same,MFC,"Scedosporium apiospermum [5]; Scedosporium apiospermum, 24 h",2 µg/mL
same,MIC50,"Scedosporium apiospermum [5]; Scedosporium apiospermum, 24 h",4 µg/mL
same,MIC90,"Scedosporium apiospermum [5]; Scedosporium apiospermum, 24 h",4 µg/mL
same,MFC50,Aspergillus terreus,1 µg/mL
same,MFC90,Aspergillus terreus,1 µg/mL
same,MFC,"Aspergillus terreus; Aspergillus terreus, 48 h",0.25 µg/mL
same,MIC50,"Aspergillus terreus; Aspergillus terreus, 48 h",1 µg/mL
same,MIC90,"Aspergillus terreus; Aspergillus terreus, 48 h",1 µg/mL
same,MIC,Aspergillus sp.,0.02 µg/mL
same,MFC50,Candida albicans,>16 µg/mL
same,MFC90,Candida albicans,>16 µg/mL
same,MFC,"Candida albicans; Candida albicans, 48 h",0.03 µg/mL
same,MIC50,"Candida albicans; Candida albicans, 48 h",0.03 µg/mL
same,MIC90,"Candida albicans; Candida albicans, 48 h",< 0.015 µg/mL
same,MFC,Syncephalastrum,1 µg/mL
same,MIC,Syncephalastrum,0.25 µg/mL
same,MIC,Fusarium [6],0.38 µg/mL
same,MIC50,Fusarium [6],> 32 µg/mL
same,MIC90,Fusarium [6],> 32 µg/mL
same,MIC,Absidia [7],0.25 µg/mL
same,MFC50,Aspergillus flavus,1 µg/mL
same,MFC90,Aspergillus flavus,1 µg/mL
same,MFC,"Aspergillus flavus; Aspergillus flavus, 48 h",0.5 µg/mL
same,MIC50,"Aspergillus flavus; Aspergillus flavus, 48 h",1 µg/mL
same,MIC90,"Aspergillus flavus; Aspergillus flavus, 48 h",1 µg/mL
same,MIC,Lomentospora prolificans [8],4 µg/mL
